Measured values pooled from the literature.
Protocols differ between the studies behind these lines.
Effect on: enzyme activity
ABL1: Tyrosine-protein kinase ABL1 (ABL1, Homo sapiens, UniProt P00519)
ABL1 Q252H: Tyrosine-protein kinase ABL1 (ABL1, Homo sapiens, UniProt P00519, Q252H)

CC(C)(O)[C@H]1CC[C@H](Nc2ccc3ncc(-c4cccc(C(F)(F)F)c4)n3n2)CC1  remaining activity (ABL1; inhibitor; 1 µM): 69.8%
Cc1[nH]c(/C=C2\C(=O)Nc3ccc(F)cc32)c(C)c1C(=O)N[C@H]1CCN(C(=O)N(C)C)C1  remaining activity (ABL1; inhibitor; 0.1 µM): 104%
Cc1cnc(NC2CCOCC2)nc1-n1cnc(C(=O)NC(CN)c2cc(F)cc(Cl)c2)c1 (stereo not drawn)  remaining activity (ABL1 Q252H; inhibitor, radiometric; 1 µM): 91%
COc1cc(Nc2cnc(C#N)c(O[C@H](C)CN(C)C)n2)ncc1-c1cnn(C)c1  remaining activity (ABL1; inhibitor, radiometric; 10 µM): 58%
CC(C)(C)c1nc(-c2cccc(NS(=O)(=O)c3c(F)cccc3F)c2F)c(-c2ccnc(N)n2)s1  remaining activity (ABL1; inhibitor, radiometric; 1 µM): 94%
Cc1ccc(NC(=O)c2ccc(C)c(C(F)(F)F)c2)cc1C#Cc1nn(C2CCC(O)CC2)c2ncnc(N)c12 (stereo not drawn)  remaining activity (ABL1 Q252H; 10 µM): 2%
COc1cc(Cl)c(C(=O)N[C@@H](CN[C@H]2CC[C@@H](N)CC2)Cc2ccc(C#N)cc2)cc1-c1ccc(CN[C@H](C)c2ccc(C)cc2)o1  remaining activity (ABL1; inhibitor; 1 µM): 96%
CCCOc1ccc(OC)c(F)c1C(=O)c1ccc(C(=O)N[C@@H]2CNC[C@H]2NC(=O)c2ccc3[nH]ncc3c2)cc1  remaining activity (ABL1; inhibitor; 10 µM): 80%
Cc1sc(C(=O)NC2COC2)cc1-n1cc(NC(=O)Nc2c(F)cccc2Cl)cn1  remaining activity (ABL1; inhibitor; 10 µM): 102%
